Rows were chosen to be rich in hits. Some 1.6% of all compounds tested hit in one or more screens of this group.
TDP2 absorb – blocks human TDP2 phosphodiesterase activity; AID 720702; inhibition, % at 12.8 µM; O95551; 0.34% of 370,000 active; recombinant TDP2, T5PNP hydrolysis, p-nitrophenol absorbance 415 nm;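 active = inhibition above the mean of all tested compounds plus 3 SD, set per campaign, cut at about 25% in these data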;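 also: 0% = DMSO with enzyme and 100% = buffer with substrate but no TDP2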
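Material: recombinant human TDP2; quantity: TDP2 enzyme at 120 nM final; medium: Tris-HCl pH 7.5 with MgCl2; compound: single concentration, 12.8 µM nominal, with 1% DMSO; incubation: 2 h enzyme incubation at 37 °C; signal: epi absorbance; measure: percent inhibition; benchmarks: high control without enzyme, low control DMSO plus TDP2; repeats: singlicate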
LEDGF integ inh – blocks HIV-1 LEDGF/p75-dependent DNA integration; TR-FRET IN-LEDGF/p75 DNA integration, Eu/Cy5; inhibition, % at 3.7 µM; 0.64% of 370,000 active; AID 743269;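 active = inhibition above the screen-wide mean plus 3 SD, cut at about 13% in these data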;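 also: signal is the Cy5 over europium emission ratio at 671 and 618 nm; 0% = plate median of compound wells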
UHRF1 MBD2 ctr – human UHRF1 methylated DNA binding inhibitors. 0.75% of 370,000 active. inhibition, % at 4.4 µM. UHRF1 binding to methylated oligo, TR-FRET; in the data active = inhibition above about 21%;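 also: UHRF1 SRA domain binding a hemimethylated CpG hairpin DNA probe; 0% = median of test compound wells and 100% = reference inhibitor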
Target sequence (Q96T88 whole entry, looked up, the tested form may be a part): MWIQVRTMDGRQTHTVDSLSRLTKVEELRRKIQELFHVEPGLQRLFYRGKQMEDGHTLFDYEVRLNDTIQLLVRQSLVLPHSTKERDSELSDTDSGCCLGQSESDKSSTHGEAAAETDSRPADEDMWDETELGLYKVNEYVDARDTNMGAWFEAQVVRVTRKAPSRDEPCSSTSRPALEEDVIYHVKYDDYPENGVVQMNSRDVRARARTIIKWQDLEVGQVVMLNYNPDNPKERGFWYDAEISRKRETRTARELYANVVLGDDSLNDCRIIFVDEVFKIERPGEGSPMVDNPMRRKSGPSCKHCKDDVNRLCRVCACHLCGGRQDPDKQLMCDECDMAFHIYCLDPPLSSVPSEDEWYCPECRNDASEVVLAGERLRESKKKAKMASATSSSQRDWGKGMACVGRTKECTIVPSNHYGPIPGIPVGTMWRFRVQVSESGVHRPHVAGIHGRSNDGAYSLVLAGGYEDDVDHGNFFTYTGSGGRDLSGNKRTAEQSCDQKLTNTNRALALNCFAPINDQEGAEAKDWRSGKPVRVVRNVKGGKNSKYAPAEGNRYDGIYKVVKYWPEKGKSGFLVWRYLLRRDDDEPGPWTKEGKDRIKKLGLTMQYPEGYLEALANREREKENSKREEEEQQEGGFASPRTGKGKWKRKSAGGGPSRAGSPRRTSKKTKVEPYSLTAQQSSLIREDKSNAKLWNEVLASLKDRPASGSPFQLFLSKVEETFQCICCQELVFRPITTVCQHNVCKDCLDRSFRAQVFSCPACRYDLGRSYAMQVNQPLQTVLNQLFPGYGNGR
MBD2 inh – MBD2-methylated oligo binding inhibition. inhibition, % at 4.4 µM. TR-FRET, MBD2 binding to methylated oligonucleotide. 0.31% of 370,000 active. Q9UBB5; in the data active = inhibition above about 13%
IN multimer up – activates HIV-1 integrase multimerization in LEDGF counter-screen; TR-FRET HIV-1 integrase multimerization, biochemical; activation, % at 7.7 µM; 17% of 2,000 active; shares compounds with LEDGF integ inh; in the data active = activation above about 8.9%
TR-FRET interf – counter-screen for LEDGF/p75 integration inhibitors: TR-FRET optical interference | shares compounds with LEDGF integ inh | TR-FRET optical interference counterscreen, HIV-1 IN multimerization | inhibition, % at 7.7 µM | 2,000 tested, under 10 active | AID 1053135;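 active = inhibition above the mean over all tested compounds plus 3 SD, which no compound reached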;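 also: 0% = integrase with antibodies and DMSO and 100% = antibodies without integrase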
LEDGF integ conf – confirmation of HIV-1 LEDGF/p75-dependent integration inhibitors; shares compounds with LEDGF integ inh; TR-FRET LEDGF/p75-dependent HIV-1 integration, biochemical; inhibition, % at 3.7 µM; 36% of 2,000 active; AID 1053136; in the data active = inhibition above about 14%
* hit, by the source's call; x = not tested or not shown.

SMILES	TDP2 absorb	LEDGF integ inh	UHRF1 MBD2 ctr	MBD2 inh	IN multimer up	TR-FRET interf	LEDGF integ conf
Cn1c(-c2ccc3c(c2)OCO3)cnc1NCc1ccccc1	-0.5	-0.8	-0.8	2.0	x	x	x
CC(C)CCOP(=O)(c1ccc(N(C)C)cc1)C(O)c1ccccc1F (stereo not given)	4.2	20.7*	-0.5	4.1	-1.6	8.2	-3.4
c1ccc(OCCOCCOc2ccccc2)cc1	-1.5	1.9	0.5	-2.7	x	x	x
CC1(C)N([O-])C(c2cccs2)=C[N+]1=O	-7.8	24.2*	1.1	-2.7	1.1	-5.7	29.0*
CC(=NNC(N)=O)C1=C(O)C(C(C)C)NC1=O (stereo not given)	-3.8	-2.5	-0.7	-2.6	x	x	x
CC(C)(C)OC(=O)C[C@H]1C/C=C\C[C@@H](CC(=O)NCCO)C(=O)NC[C@@H](c2ccccc2)OC1=O	4.2	75.5*	-2.3	2.1	-0.2	0.9	-0.6
Cc1ccc(NC(=O)Cc2ccc(Cl)c(Cl)c2)cc1S(=O)(=O)N(C)C	-8.9	-0.7	-3.3	-4.7	x	x	x
COc1ccc(N2Cc3cccc(C(=O)NC(C)CCc4ccco4)c3C2=O)cc1 (stereo not given)	-1.1	6.0	10.7	11.9	x	x	x
O=C(CN1C(=O)COc2ccccc21)N1CCN(C2CCCCC2)CC1	0.9	-1.6	-0.2	-6.7	x	x	x
Cc1ccc(CN(C)C(=O)c2cccc(S(=O)(=O)N3CCCC3)c2)cc1	3.8	2.3	0.6	-1.5	x	x	x
COc1ccc(/C=C/c2c([N+](=O)[O-])c(=O)n(C)c(=O)n2C)cc1O	6.7	-0.2	-5.2	0.9	x	x	x
COC(=O)C1=C(O)/C(=C\c2ccc(CNS(=O)(=O)c3ccccc3)o2)N=C1C	1.4	23.5*	4.9	-0.3	6.6	-33.5	18.2*
O=C(Nc1cc(C(F)(F)F)ccc1N1CCOCC1)c1cnccn1	0.4	1.6	-0.2	0.2	x	x	x
Fc1ccccc1OCCSc1nnnn1-c1ccccc1	21.1	1.8	-1.2	1.4	x	x	x
COc1cc(OC)c(-c2nc3c[n+](CC(=O)c4ccccc4)ccc3n2C)cc1OC	0.6	1.6	-5.5	-2.8	x	x	x
COC(=O)CSc1ncnc2c(C)csc12	6.7	45.0*	5.2	1.4	1.0	-5.0	2.9
CCc1cccc(NC(=O)CCCCCC2NC(=O)NC2C)c1 (stereo not given)	-11.0	77.1*	-0.6	-2.1	-1.8	8.8	91.5*
CCOC(=O)N1CCN(C(=O)CS(=O)(=O)c2cn(Cc3ccc(Cl)cc3)c3ccccc23)CC1	1.7	6.5	-0.7	1.0	x	x	x
O=C(NCC1(N2CCCCC2)CCCCC1)c1cccc(NS(=O)(=O)c2ccccc2)c1	-11.9	1.9	-1.6	-0.7	x	x	x
CN(C)CC(=O)N[C@@H]1C=C[C@@H](CC(=O)NCCN2CCCCC2)O[C@@H]1CO	-3.7	27.9*	0.0	-2.3	-1.3	6.6	-4.5
S=C(Nc1ccc(N2CCOCC2)cc1)Nc1ccc2nc(-c3ccco3)c(-c3ccco3)nc2c1	14.1	27.3*	-5.5	-3.2	18.4*	-65.2	51.4*
CC1CCN(C(=O)CCNS(=O)(=O)c2ccc(Br)cc2)CC1	-7.7	45.4*	-0.5	-1.6	-0.8	4.3	-3.6
COc1ccc(NC(=O)CSc2cn[nH]n2)c(OC)c1	-6.2	-1.3	0.4	1.7	x	x	x
NS(=O)(=O)c1ccc2c(c1)C1C=CCC1C(C1CC=CCC1)N2 (stereo not given)	8.9	21.4*	1.7	4.8	1.6	-8.2	3.5
O=C(NNC(=O)C1CCC1)c1ccc(Br)cc1	-1.3	2.2	-1.6	-6.1	x	x	x
SMILES	TDP2 absorb	LEDGF integ inh	UHRF1 MBD2 ctr	MBD2 inh	IN multimer up	TR-FRET interf	LEDGF integ conf
C(=C\c1ccco1)/c1ccc2ccccc2n1	-18.0	18.4*	25.2*	7.2	17.0*	-85.5	37.2*
COc1ccc(N2CC(NS(=O)(=O)c3cccnc3)CC2=O)cc1 (stereo not given)	-4.2	0.0	-4.4	-5.0	x	x	x
O=C1c2cc(O)c(O)cc2S(=O)(=O)C1c1ccccc1 (stereo not given)	-14.8	22.6*	27.4*	2.0	1.6	-8.1	7.6
CCOC(=O)c1c(C)oc2ccc(OS(C)(=O)=O)cc12	-19.4	4.5	4.2	-2.0	x	x	x
Cc1ccc(/C=N/NC(=O)c2nnn(-c3nonc3N)c2CN(C)C)o1	6.1	-2.5	0.5	2.8	x	x	x
CC1=CC(C)(C)N2C(=O)C(=Nc3ccc(O)cc3)c3cccc1c32	11.5	16.9*	-11.1	-22.7	18.9*	-68.1	45.4*
CC(C)(C)[C@@H]1C=C(C(=O)N2CCN(Cc3ccccc3)CC2)O[C@H](OCCCCO)C1	1.4	-3.6	-1.1	-0.9	x	x	x
C[C@@H]1CN([C@@H](C)CO)C(=O)CCCn2nncc2CO[C@@H]1CN(C)C(=O)OCc1ccccc1	-3.8	0.6	4.0	5.4	x	x	x
O=[N+]([O-])c1ccc(Sc2ncccn2)c([N+](=O)[O-])c1	-4.9	0.7	-0.3	-2.5	x	x	x
C=CCc1cc(C=Nc2ccc(N3CCOCC3)cc2)cc(OCC)c1O	23.7	24.6*	1.8	-2.6	4.7	-16.8	-14.2
O=C(NCc1ccccc1)C1Nc2ccc(OC(F)(F)F)cc2C2C=CCC12 (stereo not given)	-2.7	22.1*	-1.8	-3.4	0.6	-2.2	-8.0
Cc1ccccc1C(=O)Nc1ccc(S(=O)(=O)NCC2CCCO2)cc1 (stereo not given)	7.0	14.9*	0.5	1.8	-0.3	1.5	0.1
CC(NC(=O)c1ccccc1)C(=O)OCC(=O)c1c(N)n(C)c(=O)n(C)c1=O (stereo not given)	6.8	-1.6	-1.5	-2.8	x	x	x
CSC1=NC2C(N1)N(C)C(=O)N2C (stereo not given)	8.4	35.3*	-0.9	1.4	-0.3	1.7	-2.2
CCCn1c(NC(=O)c2ccccc2)nc(Cc2ccccc2)c1Cc1ccccc1	-1.4	14.8*	-0.1	1.9	1.6	-8.2	25.0*
CC(/C=C/c1ccco1)=N\NC(=O)c1cc(Cl)ccc1O	-5.8	0.8	-0.6	5.2	x	x	x
CCOC(=O)C1=C(O)/C(=C\c2ccc(CNS(=O)(=O)c3ccc(Br)cc3)o2)N=C1C	-3.3	21.8*	5.2	-2.0	3.0	-10.8	-3.1
O=C(Nc1ccccc1)/C(=C\c1ccc2c(c1)OCO2)NC(=O)c1ccco1	4.2	-1.0	-1.6	-0.8	x	x	x
Cc1ccc(N(CC(=O)NC2CCCC2)C(=O)Cn2nnc(-c3ccccc3F)n2)cc1	-13.9	-0.5	0.6	0.3	x	x	x
COC(=O)c1sc(N)c(C(=O)OC)c1COC(=O)[C@@H](NS(=O)(=O)c1cccc(Cl)c1)C(C)C	0.6	21.3*	0.8	1.4	-2.4	11.9	-2.5
COc1ccc(-c2nc3ccc(Br)cn3c2Cc2ccccc2C(F)(F)F)cc1OC	-7.5	6.3	1.6	-0.8	x	x	x
CC1NC(=O)NC1CCCCCC(=O)Nc1ccc(F)c(Cl)c1 (stereo not given)	4.6	74.1*	-2.3	-4.3	0.9	-3.4	91.6*

High-throughput results from PubChem BioAssay.
